ChEMBL document CHEMBL1131203, “Second generation "peptoid" CCK-B receptor antagonists: identification and development of N-(adamantyloxycarbonyl)-alpha-methyl-(R)-tryptophan derivative (CI-1015) with an improved pharmacokinetic profile” (J Med Chem, 1998)
pIC50: −log10 of the molar value. Values belong to the molecule of their own block, whether it stands above or below them. The source made the active and inactive calls. No cut-off for these calls is given here.

Key:
[1] = Absolute oral bioavailability was evaluated in Hp-beta-CD solution at a dose of 20 mg/kg orally; assay type: ADME, organism-based; details: eutheria, in vivo
How it was run: (§1)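 Fasted male Wistar rats, groups of 3–4, given a single 20 mg/kg dose po or iv in the stated vehicle. Heparinized plasma was drawn from a jugular-vein cannula at serial times out to 24 h and assayed by validated HPLC-fluorescence. Absolute bioavailability is the dose-normalized ratio of AUC after po dosing to AUC after iv dosing.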

[2] = Pharmacokinetic parameter tmax was evaluated in saline solution at a dose of 20 mg/kg orally; assay type: ADME, organism-based; parameters: dose 20 mg/kg, route oral; details: in vivo, po
How it was run: (§2)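 Fasted male Wistar rats, groups of 3–4, given a single oral 20 mg/kg dose in the stated vehicle. Heparinized plasma was collected from an implanted jugular-vein cannula at serial times out to 24 h, kept frozen, and assayed by validated HPLC-fluorescence. Cmax, tmax, AUC(0–∞) and terminal t1/2 were obtained by noncompartmental analysis. Values are means (%RSD).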

[3] = tested on: Mus musculus; experiment: Concentration in forebrain after intravenous injection evaluated after 10 min. at a dose of 10 mg/kg; Below low level of detection; assay type: functional, organism-based; parameters: dose 10 mg/kg
How it was run: (§3)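 Ex vivo binding: mice were dosed iv with compound or vehicle, given either as saline or as 10% EtOH–60% propylene glycol–30% saline. Forebrains were taken at 5, 10 or 20 min, homogenized in HEPES buffer with bacitracin at pH 7.2, and incubated with 50 pM [125I]BH-CCK8s for 2 h at 22 °C. After filtration, bound radioligand was gamma-counted and read against calibration curves prepared in vehicle tissue. Detection limit was about 1 pmol/forebrain. n = 3–13.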

[4] = Maximum plasma concentration was evaluated in Hp-beta-CD solution at a dose of 20 mg/kg orally; assay type: ADME, organism-based; parameters: dose 20 mg/kg, route oral; details: po; how it was run: as §2
[5] = Pharmacokinetic parameter tmax was evaluated in Hp-beta-CD solution at a dose of 20 mg/kg orally; assay type: ADME, organism-based; parameters: dose 20 mg/kg, route oral; details: in vivo, po; how it was run: as §2
[6] = tested on: Mus musculus; experiment: Concentration in forebrain after intravenous injection evaluated after 20 min. at a dose of 10 mg/kg; assay type: functional; how it was run: as §3
[7] = Pharmacokinetic parameter AUC was evaluated in Hp-beta-CD solution; assay type: ADME; how it was run: as §2
[8] = Pharmacokinetic parameter AUC was evaluated in saline solution at a dose of 20 mg/kg orally; assay type: ADME, organism-based; parameters: dose 20 mg/kg, route oral; details: in vivo, po; how it was run: as §2
[9] = Absolute oral bioavailability was evaluated in saline solution at a dose of 20 mg/kg orally; assay type: ADME, organism-based; details: eutheria, in vivo; how it was run: as §1
[10] = tested on: Mus musculus; experiment: Concentration in forebrain after intravenous injection evaluated after 5 min. at a dose of 10 mg/kg; assay type: functional; how it was run: as §3
[11] = Maximum plasma concentration was evaluated in saline solution at a dose of 20 mg/kg orally; assay type: ADME, organism-based; parameters: dose 20 mg/kg, route oral; details: po; how it was run: as §2
[12] = Pharmacokinetic parameter half-life evaluated in HP-beta-CD solution at a dose of 20 mg/kg orally; assay type: ADME, organism-based; parameters: dose 20 mg/kg, route oral; details: in vivo, po; how it was run: as §2
[13] = Absolute oral bioavailability was evaluated in 0.5% methylcellulose suspentionat a dose of 20 mg/kg orally; assay type: ADME, organism-based; details: eutheria, in vivo; how it was run: as §1
[14] = target: T1, Cholecystokinin receptor type A (Rattus norvegicus, UniProt P30551); experiment: Inhibitory concentration against radioligand [125I]Bolton-Hunter labeled CCK-8 to cholecystokinin type A receptor in the rat pancreas
T1 sequence (P30551 whole entry): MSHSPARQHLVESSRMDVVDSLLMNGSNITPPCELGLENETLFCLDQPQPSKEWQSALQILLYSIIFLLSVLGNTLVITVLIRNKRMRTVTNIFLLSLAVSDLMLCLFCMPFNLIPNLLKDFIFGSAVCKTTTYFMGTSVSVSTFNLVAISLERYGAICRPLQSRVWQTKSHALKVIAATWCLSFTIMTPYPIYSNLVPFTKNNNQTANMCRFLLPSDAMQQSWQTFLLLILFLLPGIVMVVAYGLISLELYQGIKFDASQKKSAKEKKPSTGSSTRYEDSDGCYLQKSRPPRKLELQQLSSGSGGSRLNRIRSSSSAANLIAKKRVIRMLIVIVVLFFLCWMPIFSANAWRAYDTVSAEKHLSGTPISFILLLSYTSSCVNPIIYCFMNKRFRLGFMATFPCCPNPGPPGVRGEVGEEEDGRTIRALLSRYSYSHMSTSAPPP

[15] = Pharmacokinetic parameter AUC evaluated in 0.5% methylcellulose suspension at a dose of 20 mg/kg orally; assay type: ADME, organism-based; parameters: dose 20 mg/kg, route oral; details: in vivo, po; how it was run: as §2
[16] = tested on: Mus musculus; experiment: Concentration in forebrain after 20 min of injection at a concentration of 1 mg/kg, iv in mice; assay type: functional; how it was run: as §3
[17] = Pharmacokinetic parameter half-life was evaluated in 100% PEG solution at a dose of 20 mg/kg orally; assay type: ADME, organism-based; parameters: dose 20 mg/kg, route oral; details: in vivo, po; how it was run: as §2
[18] = Pharmacokinetic parameter half-life was evaluated in 0.5% methylcellulose suspension at a dose of 20 mg/kg orally; assay type: ADME, organism-based; parameters: dose 20 mg/kg, route oral; details: in vivo, po; how it was run: as §2
[19] = Pharmacokinetic parameter tmax was evaluated in 10% PEG suspension at a dose of 20 mg/kg orally; assay type: ADME, organism-based; parameters: dose 20 mg/kg, route oral; details: in vivo, po; how it was run: as §2
[20] = Maximum plasma concentration was evaluated in 0.5% methylcellulose suspension at a dose of 20 mg/kg orally; assay type: ADME, organism-based; parameters: dose 20 mg/kg, route oral; details: po; how it was run: as §2
[21] = Absolute oral bioavailability was evaluated in 100% PEG solution; assay type: ADME, organism-based; details: eutheria, in vivo; how it was run: as §1
[22] = Maximum plasma concentration was evaluated in HP-beta-CD solution at a dose of 20 mg/kg orally; assay type: ADME, organism-based; parameters: dose 20 mg/kg, route oral; details: po; how it was run: as §2
[23] = Pharmacokinetic parameter Tmax was evaluated in 0.5% methylcellulose suspension; details: in vivo
[24] = Oral bioavailability (dosed in HP-beta-CD solution) (dose 20 mg/kg p.o.); assay type: ADME, organism-based; details: eutheria, in vivo; how it was run: as §1
[25] = Pharmacokinetic parameter AUC was evaluated in 100% PEG solution at a dose of 20 mg/kg orally; assay type: ADME, organism-based; parameters: dose 20 mg/kg, route oral; details: in vivo, po; how it was run: as §2
[26] = Absolute oral bioavailability was evaluated in 10% PEG suspension at a dose of 20 mg/kg orally; assay type: ADME, organism-based; details: eutheria, in vivo; how it was run: as §1
[27] = tested on: Mus musculus; experiment: Concentration in forebrain after 5 min of injection at a concentration of 1 mg/kg, iv in mice; assay type: functional; how it was run: as §3
[28] = Pharmacokinetic parameter tmax was evaluated in HP-beta-CD solution at a dose of 20 mg/kg orally; assay type: ADME, organism-based; parameters: dose 20 mg/kg, route oral; details: in vivo, po; how it was run: as §2
[29] = Maximum plasma concentration was evaluated in 10% of PEG suspension at a dose of 20 mg/kg orally; assay type: ADME, organism-based; parameters: dose 20 mg/kg, route oral; details: po; how it was run: as §2
[30] = Maximum plasma concentration was evaluated in 100% of PEG solution at a dose of 20 mg/kg orally; assay type: ADME, organism-based; parameters: dose 20 mg/kg, route oral; details: po; how it was run: as §2
[31] = Pharmacokinetic parameter AUC was evaluated in 10% PEG suspension at a dose of 20 mg/kg orally; assay type: ADME, organism-based; parameters: dose 20 mg/kg, route oral; details: in vivo, po; how it was run: as §2
[32] = tested on: Mus musculus; experiment: Concentration in forebrain after 10 min of injection at a concentration of 1 mg/kg, iv in mice; assay type: functional; how it was run: as §3
[33] = Pharmacokinetic parameter half-life was evaluated in 10% PEG suspension at a dose of 20 mg/kg orally; assay type: ADME, organism-based; parameters: dose 20 mg/kg, route oral; details: in vivo, po; how it was run: as §2
[34] = Pharmacokinetic parameter tmax was evaluated in 100% PEG solution at a dose of 20 mg/kg orally; assay type: ADME, organism-based; parameters: dose 20 mg/kg, route oral; details: in vivo, po; how it was run: as §2
[35] = Pharmacokinetic parameter AUC was evaluated in HP-beta-CD solution at a dose of 20 mg/kg orally; assay type: ADME, organism-based; parameters: dose 20 mg/kg, route oral; details: in vivo, po; how it was run: as §2

bioavailability [1]: < 1% | Tmax [2]: 2.3 h | Cmax [4]: 5 ng/mL | Tmax [5]: 0.25 h | AUC [7]: 2.3 ng·h/mL | AUC [8]: 134 ng·h/mL | bioavailability [9]: 3.2% | Cmax [11]: 32 ng/mL
SMILES: C[C@](Cc1c[nH]c2ccccc12)(NC(=O)OC1[C@H]2C[C@@H]3C[C@@H](C[C@H]1C3)C2)C(=O)NC[C@H](NC(=O)CCC(=O)O)c1ccccc1 (stereo not given in full) [CI-988]
Brain level [3]: inactive | Brain level [6]: 8 pmol/forebrain | Brain level [10]: 10 pmol/forebrain

half-life [12]: 0.9 h | bioavailability [13]: 8.9% | pIC50 [14]: 5.54 | AUC [15]: 673 ng·h/mL | half-life [17]: 1.3 h | half-life [18]: 1 h | Tmax [19]: 3.5 h | Cmax [20]: 185 ng/mL | bioavailability [21]: 9.6% | Cmax [22]: 756 ng/mL | Tmax [23]: 3 h | bioavailability [24]: 28% | AUC [25]: 724 ng·h/mL | bioavailability [26]: 13% | Tmax [28]: 1.8 h | Cmax [29]: 203 ng/mL | Cmax [30]: 219 ng/mL | AUC [31]: 953 ng·h/mL | half-life [33]: 1.1 h | Tmax [34]: 1 h | AUC [35]: 2130 ng·h/mL
SMILES: C[C@](Cc1c[nH]c2ccccc12)(NC(=O)OC1C2CC3CC(C2)CC1C3)C(=O)N[C@@H]1CCCC[C@H]1O (stereo not given in full)
Brain level [16]: 166 pmol/forebrain | Brain level [27]: 177 pmol/forebrain | Brain level [32]: 154 pmol/forebrain
